Assay results of several laboratories.
Compare with care: the assays were run in different laboratories.
Cell line: MDA-MB-231
Effect on: cell growth or viability

SMILES | assay | conditions | IC50 [µM]
Nc1cc(Br)c(Br)cc1N |  | 72 h | 60
CO[C@]1([C@@H]2CSC(=O)N2C)C[C@H]2C[C@@H](CC[C@H](C)/C=C\C=C\CC/C(C)=C\C(=O)O2)O1 | MTT | 72 h | 19.9
N.N.[Cl][Pt][Cl] |  | 48 h | 27.5
CCC1(c2ccc(N)cc2)CCC(=O)NC1=O (stereo not shown) | CCK-8 | 48 h | > 50
COc1ccc2c(c1)[nH]c1c(C)nccc12 | MTT | 72 h | 16.7
N.N.O=C([O-])C1(C(=O)[O-])CCC1.[Pt+2] | MTT | 96 h | 33
N.N.[Cl][Pt][Cl] | SRB |  | 12.2
CO[C@]1([C@@H]2CSC(=O)N2C(=O)c2ccccc2)C[C@H]2C[C@@H](CC[C@H](C)/C=C\C=C\CC/C(C)=C\C(=O)O2)O1 | MTT | 72 h | 4.48
CC1=CC(=O)c2c(O)cccc2C1=O | MTT | 24 h | 4.4
CO[C@]1([C@@H]2CSC(=O)N2Cc2ccccc2)C[C@H]2C[C@@H](CC[C@H](C)/C=C\C=C\CC/C(C)=C\C(=O)O2)O1 | MTT | 72 h | 6.82
Nc1cc(I)c(I)cc1N |  | 72 h | 65
COC1(C2CSC(=O)N2)CC2CC(CCC(C)C=CC=CCCC(C)=CC(=O)O2)O1 (stereo not shown) | MTT | 72 h | 23.4
COc1c(O)cc2oc3cc(O)c(CC=C(C)C)c(O)c3c(=O)c2c1CC=C(C)C |  | 48 h | 20.7
